pIC50: −log10 of the molar value. Calls of active or inactive are those of the source. The calls are words filed in the database; no cut-off is given here.
What was measured:
[1] = test system: MCF7; experiment: Induction of apoptosis in human MCF7 cells assessed as effect on Mcl-1 long level at 1 to 3 uM after 24 hrs by Western blot analysis; type: functional, cell-based
Summary of the method: (§1)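 Cells were treated at 1, 3 and 5 µM for 24 h at 37 °C. Lysis was in ice-cold Triton X-100 buffer with protease and phosphatase inhibitors; nuclear proteins were extracted separately. Protein was quantified by BCA. Lysates were separated by electrophoresis, transferred to nitrocellulose and blocked in non-fat milk for 1 h. Primary antibody was applied overnight at 4 °C and secondary for 1 h at 28 °C. Detection was by enhanced chemiluminescence.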

[2] = test system: MDA-MB-231; experiment: Cytotoxicity against human MDA-MB-231 cells assessed as reduction in cell viability after 4 hrs by MTT assay; type: functional, cell-based
Summary of the method: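 MTT: 10,000–20,000 cells/well attached for 16 h, then washed twice with serum-free RPMI. Treated with 1–200 µM for 4 h, 3 parallel runs per concentration. MTT added for 2 h; medium partly removed and isopropanol added. A590 read. Viability = (A treated − A doxorubicin)/(A medium − A doxorubicin)×100. Mean of three experiments, triplicate wells each.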

[3] = test system: MCF7; experiment: Induction of apoptosis in human MCF7 cells assessed as necrotic cells at 1 uM after 16 hrs by annexin-V FITC/propidium iodide staining based flow cytometric analysis relative to control; type: functional
Summary of the method: (§2)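 Cells were grown in DMEM with 10% heat-inactivated FBS at 37 °C and 5% CO₂, then plated at 500,000 cells/well in 24-well plates. They were treated from a DMSO stock (DMSO ≤0.1%) for 8, 12 or 16 h. After a PBS wash, cells were resuspended in binding buffer (10 mM HEPES pH 7.4, 2.5 mM CaCl₂, 140 mM NaCl, 0.1% BSA), stained 40 min with FITC-annexin V, then with PI, and run on the flow cytometer immediately. Values are the mean of three independent experiments.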

[4] = test system: HeLa; experiment: Induction of apoptosis in human HeLa cells assessed as early apoptotic cells at 1 uM after 8 hrs by annexin-V FITC/propidium iodide staining based flow cytometric analysis relative to control; type: functional; summary of the method: as §2
[5] = test system: HeLa; experiment: Induction of ROS generation in human HeLa cells at 5 uM after 4 to 8 hrs in presence of NAC by DCFH-DA staining-based fluorescence spectrophotometric analysis; type: functional, cell-based
Summary of the method: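 DCFH-DA ROS: HeLa or MCF-7 cells at 2×10^6/well cultured 12 h, treated 4 or 8 h; t-BHP (10 μM) is the positive control. DCFH-DA 10 μM added for 10 min at 37 °C, cells washed twice with PBS. Fluorescence read at ex 485/em 520 nm. For the NAC arm, NAC (5 mM) is added to the medium before treatment.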

[6] = test system: MCF7; experiment: Induction of nitric oxide production in human MCF7 cells at 5 uM measured over 8 hrs by Griess reaction based assay relative to control; type: functional
Summary of the method: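 Cells seeded at 2×10^6 cells/well for 12 h, then exposed to 1, 5 and 10 μM compound for 8 h at 37 °C. Culture supernatant mixed with Griess reagent (0.002% N-1-naphthyl-ethylenediamine dihydrochloride, 0.5% sulfanilic acid, 14% glacial acetic acid). Nitrite read by absorbance at 550 nm and compared with vehicle group.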

[7] = test system: HeLa; experiment: Induction of nitric oxide production in human HeLa cells at 1 uM measured over 8 hrs by Griess reaction based assay relative to control; type: functional
Summary of the method: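 Cells were plated at 2×10⁶ cells/well in 24-well plates for 12 h, then treated at 1, 5 and 10 µM for 8 h at 37 °C. Culture supernatant was mixed with Griess reagent (0.002% N-1-naphthylethylenediamine, 0.5% sulfanilic acid, 14% glacial acetic acid). Nitric oxide was quantified by absorbance at 550 nm.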

[8] = test system: MCF7; experiment: Induction of caspase-dependent apoptosis in human MCF7 cells assessed as activation of caspase-3 at 1 to 3 uM after 24 hrs by Western blot analysis; type: functional, cell-based
Summary of the method: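 Cleaved caspase-3 immunoblot. Cells were exposed at 1, 3 and 5 µM for 24 h at 37 °C, with paclitaxel 3 µM as positive control. Lysis was in ice-cold Triton X-100 buffer, and protein was measured by BCA. Lysates were separated by electrophoresis, transferred to nitrocellulose and blocked in milk. Primary antibody was applied overnight at 4 °C and secondary for 1 h at 28 °C. Detection was by enhanced chemiluminescence.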

[9] = test system: MCF7; experiment: Induction of caspase-dependent apoptosis in human MCF7 cells assessed as activation of caspase-6 at 1 to 3 uM after 24 hrs by Western blot analysis; type: functional, cell-based; summary of the method: as §1
[10] = test system: MCF7; experiment: Induction of caspase-dependent apoptosis in human MCF7 cells assessed as activation of caspase-9 at 1 to 3 uM after 24 hrs by Western blot analysis; type: functional, cell-based; summary of the method: as §1
[11] = test system: MCF7; experiment: Induction of apoptosis in human MCF7 cells assessed as change in Bid level at 1 to 3 uM after 24 hrs by Western blot analysis; type: functional, cell-based; summary of the method: as §1
[12] = test system: MCF7; experiment: Induction of apoptosis in human MCF7 cells assessed as up-regulation of acetylated p53 level at 5 uM after 24 hrs by sandwich ELISA; type: functional, cell-based
Summary of the method: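 Cells were treated at 5 µM for 12, 24 and 48 h. Lysis was in ice-cold lysis buffer with 1 mM PMSF (5 min on ice), followed by three freeze-thaw cycles and a 10 min spin at 4 °C. Acetylated and total p53 were measured in the supernatant by kit sandwich ELISA, read at 450 nm. The control index is sample absorbance divided by that of untreated cells at the same time. Values are mean ± SD of triplicate experiments.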

[13] = biological target: T1, Mitogen-activated protein kinase; ERK1/ERK2 (Homo sapiens) (UniProt P27361+P28482); experiment: Activation of ERK1/2 phosphorylation in human MCF7 cells assessed as increase in ratio of phosphorylated ERK1/2 to total ERK1/2 level at 5 uM by ELISA; type: cell-based
T1 sequence (P27361 whole entry, looked up): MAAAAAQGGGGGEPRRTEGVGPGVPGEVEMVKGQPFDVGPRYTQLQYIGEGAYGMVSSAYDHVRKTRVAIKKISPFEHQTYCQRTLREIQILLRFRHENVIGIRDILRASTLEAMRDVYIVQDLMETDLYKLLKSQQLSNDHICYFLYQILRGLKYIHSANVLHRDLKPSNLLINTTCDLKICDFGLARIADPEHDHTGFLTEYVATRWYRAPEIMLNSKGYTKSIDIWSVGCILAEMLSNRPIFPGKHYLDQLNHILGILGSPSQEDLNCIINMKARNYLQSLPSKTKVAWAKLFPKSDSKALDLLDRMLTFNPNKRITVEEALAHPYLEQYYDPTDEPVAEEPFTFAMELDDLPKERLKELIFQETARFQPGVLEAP
T1 sequence (P28482 whole entry, looked up): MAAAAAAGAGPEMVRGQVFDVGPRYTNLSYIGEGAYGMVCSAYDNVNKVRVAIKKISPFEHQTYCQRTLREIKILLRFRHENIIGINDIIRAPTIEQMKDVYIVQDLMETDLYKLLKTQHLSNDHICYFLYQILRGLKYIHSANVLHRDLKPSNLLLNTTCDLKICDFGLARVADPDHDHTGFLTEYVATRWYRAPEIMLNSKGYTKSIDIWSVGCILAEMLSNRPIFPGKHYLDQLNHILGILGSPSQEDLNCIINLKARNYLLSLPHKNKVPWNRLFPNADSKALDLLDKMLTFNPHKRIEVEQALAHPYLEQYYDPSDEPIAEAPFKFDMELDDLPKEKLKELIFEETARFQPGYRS
Summary of the method: (§3)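 Cell-based ELISA: HeLa or MCF-7 cells (20×10^3/well) grown overnight at 37 °C, 5% CO2, treated with 5 μM, then fixed and blocked. Probed with rabbit anti-total and anti-phospho P38, JNK or ERK1/2 (1:100), then HRP anti-rabbit IgG. Result is the phospho/total ratio; inhibitor arms use […], […] or SP600125. n=3.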

[14] = biological target: T1, Mitogen-activated protein kinase; ERK1/ERK2 (Homo sapiens); experiment: Activation of ERK1/2 phosphorylation in human MCF7 cells assessed as increase in ratio of phosphorylated ERK1/2 to total ERK1/2 level at 5 uM in presence of ERK1/2 inhibitor PD98059 by ELISA; type: cell-based; summary of the method: as §3
[15] = biological target: MAP kinase p38 (Homo sapiens) (UniProt O15264+Q15759+Q16539+P53778); experiment: Activation of MAPK p38 phosphorylation in human HeLa cells assessed as increase in ratio of phosphorylated p38 to total p38 level at 5 uM in presence of p38 kinase inhibitor […] by ELISA; type: cell-based; summary of the method: as §3
[16] = biological target: T1, Mitogen-activated protein kinase; ERK1/ERK2 (Homo sapiens); experiment: Activation of ERK1/2 phosphorylation in human HeLa cells assessed as increase in ratio of phosphorylated ERK1/2 to total ERK1/2 level at 5 uM in presence of ERK1/2 inhibitor PD98059 by ELISA; type: cell-based; summary of the method: as §3
[17] = biological target: T1, Mitogen-activated protein kinase; ERK1/ERK2 (Homo sapiens); experiment: Induction of ERK/MAPK signal transduction pathway in human MCF7 cells assessed as increase ERK1/2 translocation; type: cell-based

Cn1cc(/C=N\NC(=O)c2cn(C)c3ccc(Br)cc23)c2ccccc21
Activity [1]: inactive | Activity [2]: Dose-dependent effect | pIC50 ([2]; MDA-MB-231, 4 h): 5.26 | Activity [3]: 4.71% | Activity [4]: 19.15% | Activity [5]: inactive | Activity [6]: 48.9% | Activity [7]: 29.8% | Activity [8]: inactive | Activity [9]: inactive | Activity [10]: inactive | Activity [11]: inactive | Activity [12]: Active | Activity [13]: Active | Activity [14]: inactive | Activity [15]: inactive | Activity [16]: inactive | Activity [17]: Active
